Data as given in ChEMBL document CHEMBL4190234, “Design, synthesis and anticancer activity of new monastrol analogues bearing 1,3,4-oxadiazole moiety” (Eur J Med Chem, 2017).

Legend:
Type in all cases: functional
HL-60(TB) = assay: Growth inhibition of human HL-60(TB) cells at 10 uM incubated for 48 hrs by sulforhodamine B assay relative to control; details: HL-60, 48 h, read-out: GI
How it was run: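 Single dose of 10 µM in the NCI ~60-line panel. Cells grown in RPMI 1640 with 5% FBS and 2 mM L-glutamine, plated and pre-incubated 24 h, then exposed 48 h at 37°C under 5% CO2. Suspension cells fixed with TCA (16% final) and stained with sulforhodamine B, A515 read. Reported as percent growth versus untreated control and as GI%.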

SR = assay: Growth inhibition of human SR cells at 10 uM incubated for 48 hrs by sulforhodamine B assay relative to control; details: read-out: GI
How it was run: (§1)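 NCI single-dose screen: cells grown in RPMI 1640 with 5% FBS and 2 mM L-glutamine, plated at 5,000–40,000 cells/well and preincubated 24 h at 37 °C, 5% CO2. Compounds taken from DMSO stock and tested at final 10 µM for 48 h. Cells fixed with TCA, stained with 0.4% SRB, absorbance read at 515 nm. Percentage growth calculated against untreated controls; controls held DMSO at the same dilution.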

HOP-62 = assay: Growth inhibition of human HOP62 cells at 10 uM incubated for 48 hrs by sulforhodamine B assay relative to control; details: HOP-62, 48 h, read-out: GI
How it was run: (§2)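 Single-dose screen at 10 μM final: cells in RPMI 1640, 5% FBS, 2 mM L-glutamine, plated 5,000–40,000/well, preincubated 24 h at 37°C, 5% CO2; drug 48 h; adherent cells fixed with 10% TCA, suspension cells with 16% TCA; SRB stain, absorbance 515 nm; percentage growth versus untreated control, with time-zero plates.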

NCI-H322M = assay: Growth inhibition of human NCI-H322M cells at 10 uM incubated for 48 hrs by sulforhodamine B assay relative to control; details: read-out: GI; how it was run: as §2
NCI-H460 = assay: Growth inhibition of human NCI-H460 cells at 10 uM incubated for 48 hrs by sulforhodamine B assay relative to control; details: NCI-H460, 48 h, read-out: GI; how it was run: as §2
NCI-H522 = assay: Growth inhibition of human NCI-H522 cells at 10 uM incubated for 48 hrs by sulforhodamine B assay relative to control; details: NCI-H522, 48 h, read-out: GI; how it was run: as §2
HCT-116 = assay: Growth inhibition of human HCT116 cells at 10 uM incubated for 48 hrs by sulforhodamine B assay relative to control; details: HCT-116, 48 h, read-out: GI; how it was run: as §2
HCT-15 = assay: Growth inhibition of human HCT15 cells at 10 uM incubated for 48 hrs by sulforhodamine B assay relative to control; details: HCT-15, 48 h, read-out: GI; how it was run: as §2
KM12 = assay: Growth inhibition of human KM12 cells at 10 uM incubated for 48 hrs by sulforhodamine B assay relative to control; details: KM12, 48 h, read-out: GI; how it was run: as §2
SF-268 = assay: Growth inhibition of human SF268 cells at 10 uM incubated for 48 hrs by sulforhodamine B assay relative to control; details: SF-268, 48 h, read-out: GI; how it was run: as §1
SF-539 = assay: Growth inhibition of human SF539 cells at 10 uM incubated for 48 hrs by sulforhodamine B assay relative to control; details: SF-539, 48 h, read-out: GI; how it was run: as §1
SNB-75 = assay: Growth inhibition of human SNB75 cells at 10 uM incubated for 48 hrs by sulforhodamine B assay relative to control; details: SNB-75, 48 h, read-out: GI; how it was run: as §1
M14 = assay: Growth inhibition of human M14 cells at 10 uM incubated for 48 hrs by sulforhodamine B assay relative to control; details: M14, 48 h, read-out: GI; how it was run: as §2
SK-MEL-5 = assay: Growth inhibition of human SK-MEL-5 cells at 10 uM incubated for 48 hrs by sulforhodamine B assay relative to control; details: SK-MEL-5, 48 h, read-out: GI; how it was run: as §1
UACC-62 = assay: Growth inhibition of human UACC62 cells at 10 uM incubated for 48 hrs by sulforhodamine B assay relative to control; details: UACC-62, 48 h, read-out: GI; how it was run: as §1
IGROV-1 = assay: Growth inhibition of human IGROV1 cells at 10 uM incubated for 48 hrs by sulforhodamine B assay relative to control; details: IGROV-1, 48 h, read-out: GI; how it was run: as §2
OVCAR-3 = assay: Growth inhibition of human OVCAR3 cells at 10 uM incubated for 48 hrs by sulforhodamine B assay relative to control; details: OVCAR-3, 48 h, read-out: GI; how it was run: as §2
OVCAR-4 = assay: Growth inhibition of human OVCAR4 cells at 10 uM incubated for 48 hrs by sulforhodamine B assay relative to control; details: OVCAR-4, 48 h, read-out: GI; how it was run: as §2
NCI/ADR-RES = assay: Growth inhibition of human NCI/ADR-RES cells at 10 uM incubated for 48 hrs by sulforhodamine B assay relative to control; details: read-out: GI; how it was run: as §2
SK-OV-3 = assay: Growth inhibition of human SKOV3 cells at 10 uM incubated for 48 hrs by sulforhodamine B assay relative to control; details: SK-OV-3, 48 h, read-out: GI; how it was run: as §1
786-0 = assay: Growth inhibition of human 786-0 cells at 10 uM incubated for 48 hrs by sulforhodamine B assay relative to control; details: 786-0, 48 h, read-out: GI; how it was run: as §2
A498 = assay: Growth inhibition of human A498 cells at 10 uM incubated for 48 hrs by sulforhodamine B assay relative to control; details: A498, 48 h, read-out: GI; how it was run: as §2
ACHN = assay: Growth inhibition of human ACHN cells at 10 uM incubated for 48 hrs by sulforhodamine B assay relative to control; details: read-out: GI; how it was run: as §2
RXF 393 = assay: Growth inhibition of human RXF393 cells at 10 uM incubated for 48 hrs by sulforhodamine B assay relative to control; details: RXF 393, 48 h, read-out: GI; how it was run: as §2
SN12C = assay: Growth inhibition of human SN12C cells at 10 uM incubated for 48 hrs by sulforhodamine B assay relative to control; details: read-out: GI; how it was run: as §1
MCF7 = assay: Growth inhibition of human MCF7 cells at 10 uM incubated for 48 hrs by sulforhodamine B assay relative to control; details: MCF7, 48 h, read-out: GI; how it was run: as §2
MDA-MB-231 = assay: Growth inhibition of human MDA-MB-231 cells at 10 uM incubated for 48 hrs by sulforhodamine B assay relative to control; details: MDA-MB-231, 48 h, read-out: GI; how it was run: as §2
BT-549 = assay: Growth inhibition of human BT549 cells at 10 uM incubated for 48 hrs by sulforhodamine B assay relative to control; details: BT-549, 48 h, read-out: GI; how it was run: as §2
T47D = assay: Growth inhibition of human T47D cells at 10 uM incubated for 48 hrs by sulforhodamine B assay relative to control; details: read-out: GI; how it was run: as §1
MDA-MB-468 = assay: Growth inhibition of human MDA-MB-468 cells at 10 uM incubated for 48 hrs by sulforhodamine B assay relative to control; details: MDA-MB-468, 48 h, read-out: GI; how it was run: as §2

| Structure (SMILES) | inhibition of growth at 10 µM (HL-60(TB)) | inhibition of growth at 10 µM (SR) | inhibition of growth at 10 µM (HOP-62) | inhibition of growth at 10 µM (NCI-H322M) | inhibition of growth at 10 µM (NCI-H460) | inhibition of growth at 10 µM (NCI-H522) | inhibition of growth at 10 µM (HCT-116) | inhibition of growth at 10 µM (HCT-15) | inhibition of growth at 10 µM (KM12) | inhibition of growth at 10 µM (SF-268) | inhibition of growth at 10 µM (SF-539) | inhibition of growth at 10 µM (SNB-75) | inhibition of growth at 10 µM (M14) | inhibition of growth at 10 µM (SK-MEL-5) | inhibition of growth at 10 µM (UACC-62) | inhibition of growth at 10 µM (IGROV-1) | inhibition of growth at 10 µM (OVCAR-3) | inhibition of growth at 10 µM (OVCAR-4) | inhibition of growth at 10 µM (NCI/ADR-RES) | inhibition of growth at 10 µM (SK-OV-3) | other results |
| --- | --- | --- | --- | --- | --- | --- | --- | --- | --- | --- | --- | --- | --- | --- | --- | --- | --- | --- | --- | --- | --- |
| CCOC(=O)C1=C(C)NC(SCc2nnc(-c3ccc(Cl)cc3)o2)=NC1c1ccc(Br)cc1 (stereo not given) | 77.5% | 61.2% | 13.1% | 13.6% | 19.6% | 32.4% | 51.4% | 34.9% | 24% | 13.3% | 11.3% | 32.3% | 26% | 48.6% | 44.7% | 34.5% | 22.5% | 30.4% | 32.5% | 18% | inhibition of growth at 10 µM (786-0): 15.1%; inhibition of growth at 10 µM (A498): 26.8%; inhibition of growth at 10 µM (ACHN): 30.3%; inhibition of growth at 10 µM (RXF 393): 25%; inhibition of growth at 10 µM (SN12C): < 10%; inhibition of growth at 10 µM (MCF7): 55.2%; inhibition of growth at 10 µM (MDA-MB-231): 40.2%; inhibition of growth at 10 µM (BT-549): 20.2%; inhibition of growth at 10 µM (T47D): 52%; inhibition of growth at 10 µM (MDA-MB-468): 41.8% |
| CCOC(=O)C1=C(C)NC(SCc2nnc(-c3ccc(Cl)cc3)o2)=NC1c1ccc(OC)cc1 (stereo not given) | < 10% | 18.1% | < 10% | < 10% | < 10% | < 10% | < 10% | < 10% | < 10% | < 10% | < 10% | 18.9% | < 10% | < 10% | 15.3% | 17.8% | < 10% | < 10% | < 10% | < 10% | inhibition of growth at 10 µM (786-0): 18.8%; inhibition of growth at 10 µM (A498): < 10%; inhibition of growth at 10 µM (ACHN): < 10%; inhibition of growth at 10 µM (RXF 393): < 10%; inhibition of growth at 10 µM (SN12C): < 10%; inhibition of growth at 10 µM (MCF7): < 10%; inhibition of growth at 10 µM (MDA-MB-231): 10.2%; inhibition of growth at 10 µM (BT-549): 16.9%; inhibition of growth at 10 µM (T47D): 15.2%; inhibition of growth at 10 µM (MDA-MB-468): < 10% |
| CCOC(=O)C1=C(C)NC(SCc2nnc(-c3ccc(OC)cc3)o2)=NC1c1ccc(F)cc1 (stereo not given) | 12% | 15.9% | 12% | < 10% | < 10% | 26.5% | < 10% | < 10% | < 10% | < 10% | < 10% | 17.5% | < 10% | < 10% | < 10% | < 10% | < 10% | < 10% | < 10% | 14.2% | inhibition of growth at 10 µM (786-0): < 10%; inhibition of growth at 10 µM (A498): < 10%; inhibition of growth at 10 µM (ACHN): < 10%; inhibition of growth at 10 µM (RXF 393): 14.5%; inhibition of growth at 10 µM (SN12C): < 10%; inhibition of growth at 10 µM (MCF7): < 10%; inhibition of growth at 10 µM (MDA-MB-231): < 10%; inhibition of growth at 10 µM (BT-549): < 10%; inhibition of growth at 10 µM (T47D): 33.3%; inhibition of growth at 10 µM (MDA-MB-468): < 10% |
| CC(=O)C1=C(C)NC(SCc2nnc(-c3ccc(Cl)cc3)o2)=NC1c1ccc(F)cc1 (stereo not given) | 11.5% | 19.1% | < 10% | < 10% | < 10% | 15.6% | 13.1% | < 10% | < 10% | < 10% | < 10% | 16.8% | < 10% | < 10% | 22.6% | 15.4% | < 10% | < 10% | < 10% | < 10% | inhibition of growth at 10 µM (786-0): 16.4%; inhibition of growth at 10 µM (A498): < 10%; inhibition of growth at 10 µM (ACHN): < 10%; inhibition of growth at 10 µM (RXF 393): < 10%; inhibition of growth at 10 µM (SN12C): < 10%; inhibition of growth at 10 µM (MCF7): 10.6%; inhibition of growth at 10 µM (MDA-MB-231): 17%; inhibition of growth at 10 µM (BT-549): < 10%; inhibition of growth at 10 µM (T47D): 24.1%; inhibition of growth at 10 µM (MDA-MB-468): 11.3% |
| CCOC(=O)C1=C(C)NC(SCc2nnc(-c3ccc(Cl)cc3)o2)=NC1c1cccc(Cl)c1 (stereo not given) | 80.4% | 16.4% | 25.1% | < 10% | < 10% | 74.6% | 56.5% | 29.5% | 16% | < 10% | < 10% | 16.8% | 26.2% | < 10% | 26.6% | 14.6% | 17.3% | 16.9% | 21.3% | 29.9% | inhibition of growth at 10 µM (786-0): 43%; inhibition of growth at 10 µM (A498): < 10%; inhibition of growth at 10 µM (ACHN): < 10%; inhibition of growth at 10 µM (RXF 393): < 10%; inhibition of growth at 10 µM (SN12C): < 10%; inhibition of growth at 10 µM (MCF7): 32%; inhibition of growth at 10 µM (MDA-MB-231): 18.9%; inhibition of growth at 10 µM (BT-549): 46.9%; inhibition of growth at 10 µM (T47D): 69.2%; inhibition of growth at 10 µM (MDA-MB-468): < 10% |
